From ChEMBL document CHEMBL2057112, “Enamino-oxindole HIV protease inhibitors” (Bioorg Med Chem Lett, 2012) come the findings set out here.

The term pIC50 denotes the IC50 on a negative log10 scale, so that one unit is a factor of ten. As usually defined, the pKi is the negative decadic logarithm of the Ki, by convention in mol/L.

Assay [1] has as its system Human immunodeficiency virus 1. In words: Antiviral activity against Human immunodeficiency virus 1 HXB2 expressing protease M9 mutant infected in human MT4 cells after 5 days by MTT assay. To be noted: Human immunodeficiency virus 1, HXB2, MT4, 120 h. It is filed as functional, organism-based.
The test system of assay [2] is Human immunodeficiency virus 1. Put plainly: Antiviral activity against Human immunodeficiency virus 1 HXB2 expressing protease M10 mutant infected in human MT4 cells after 5 days by MTT assay. Type of assay: functional, organism-based. The following applies: Human immunodeficiency virus 1, HXB2, MT4, 120 h. A general note: Formazan colour is commonly taken as a measure of viable cells.

Assay [3] relates to Human immunodeficiency virus 1. In words: Antiviral activity against Human immunodeficiency virus 1 HXB2 expressing protease M3 mutant infected in human MT4 cells after 5 days by MTT assay. It is filed as functional, organism-based. The following applies: Human immunodeficiency virus 1, HXB2, MT4, 120 h. In outline:
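MT-4 cells (AIDS Research and Reference Reagent Program) exposed to 50% tissue culture infective doses (TCID₅₀) of virus with various concentrations of test compound for 5 days. MTT solution then added and absorbance measured. Mutant strains carry 10–17 resistance mutations with phenotypic resistance to marketed PIs; all include I84V except M7. IC₅₀ reported.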

A short description of assay [4]: Inhibition of wild type Human immunodeficiency virus protease expressed in Escherichia coli using ArgGlu(EDANS)SerGlnAsnTyrProIleValGlnLys(DABCYL)Arg as substrate preincubated with compound for 0.5 to 1 min measured by fluorometric analysis at pH 6.5.
Assay [5] can be described thus: Inhibition of Human immunodeficiency virus protease M10 mutant expressed in Escherichia coli using ArgGlu(EDANS)SerGlnAsnTyrProIleValGlnLys(DABCYL)Arg as substrate preincubated with compound for 0.5 to 1 min measured by fluorometric analysis at pH 6.5.
Assay [6] deals with Human immunodeficiency virus 1. In words: Antiviral activity against Human immunodeficiency virus 1 HXB2 expressing wild type protease infected in human MT4 cells after 5 days by MTT assay. It is filed as functional, organism-based. To be noted: Human immunodeficiency virus 1, HXB2, MT4, 120 h.
The nature of assay [7]: Inhibition of Human immunodeficiency virus protease M8 mutant expressed in Escherichia coli using ArgGlu(EDANS)SerGlnAsnTyrProIleValGlnLys(DABCYL)Arg as substrate preincubated with compound for 0.5 to 1 min measured by fluorometric analysis at pH 6.5.
A short description of assay [8]: Inhibition of Human immunodeficiency virus protease M9 mutant expressed in Escherichia coli using ArgGlu(EDANS)SerGlnAsnTyrProIleValGlnLys(DABCYL)Arg as substrate preincubated with compound for 0.5 to 1 min measured by fluorometric analysis at pH 6.5.
Assay [9] relates to Human immunodeficiency virus 1. Put plainly: Antiviral activity against Human immunodeficiency virus 1 HXB2 expressing protease M8 mutant infected in human MT4 cells after 5 days by MTT assay. Type of assay: functional, organism-based. To be noted: Human immunodeficiency virus 1, HXB2, MT4, 120 h.

pIC50, pKi: −log10 of the molar value.

On to `CNC=C1C(=O)Nc2ccc(S(=O)(=O)N(CC(C)C)C[C@@H](O)[C@H](Cc3ccccc3)NC(=O)O[C@H]3CO[C@H]4OCC[C@H]43)cc21` (mixture of isomers), for which the pIC50 in assay [1] was 7.30; in assay [2], 7.03; in assay [3] it was 7.29; in assay [6], 7.22. For the same molecule, the pKi in assay [4] was more than 10.00; in [5], more than 9.00; in assay [7], 9.96; in [8], more than 9.52.
As to `CC(C)CN(C[C@@H](O)[C@H](Cc1ccccc1)NC(=O)O[C@H]1CO[C@H]2OCC[C@H]21)S(=O)(=O)c1ccc2c(c1)CC(=O)N2`, the pIC50 in assay [1] is 6.96; in assay [9], 6.82; in [2], 6.03; in assay [6] it was 7.09. Also, the pKi is more than 10.00 in assay [4], 7.85 in assay [5], 9.28 in assay [7] and 9.02 in assay [8].
Regarding `CC(C)CN(C[C@@H](O)[C@H](Cc1ccccc1)NC(=O)O[C@H]1CO[C@H]2OCC[C@H]21)S(=O)(=O)c1ccc2c(c1)C(=CNCc1nc3ccccc3[nH]1)C(=O)N2` (mixture of isomers), the pKi was more than 10.00 in assay [4], more than 9.00 in assay [5] and more than 9.52 in assay [8]. The molecule also gave a pIC50 in assay [6] of less than 6.40.
In the case of `CC(C)CN(C[C@@H](O)[C@H](Cc1ccccc1)NC(=O)O[C@H]1CO[C@H]2OCC[C@H]21)S(=O)(=O)c1ccc2c(c1)C(=CNCCc1ccccc1)C(=O)N2` (mixture of isomers), the negative-log IC50 (pIC50) in [1] was 7.55; in assay [9], 7.21; in assay [2] it was 6.96; in [6], 7.66. Moreover, the pKi in assay [4] is more than 10.00; in assay [5], 8.89; in [7], 9.77; in assay [8], more than 9.52.
Turning to `CC(C)CN(C[C@@H](O)[C@H](Cc1ccccc1)NC(=O)O[C@H]1CO[C@H]2OCC[C@H]21)S(=O)(=O)c1ccc2c(c1)C(=CNCc1ccncc1)C(=O)N2` (mixture of isomers), the pIC50 in assay [1] was 6.66; in [9] it was 6.57; in [2] it was 6.96; in assay [6], 6.52. In addition, the pKi is more than 10.00 in assay [4], more than 9.00 in assay [5] and more than 9.52 in assay [8].
As for `CC(C)CN(C[C@@H](O)[C@H](Cc1ccccc1)NC(=O)O[C@H]1CO[C@H]2OCC[C@H]21)S(=O)(=O)c1ccc2c(c1)C(=CNCCO)C(=O)N2` (mixture of isomers), the pIC50 in assay [1] is 6.10; in assay [2] it was 6.40; in assay [6], less than 6.40. Moreover, the pKi in [4] was more than 10.00; in assay [5], more than 9.00; in assay [7], 9.96; in [8] it was more than 9.52.
With `CC(C)CN(C[C@@H](O)[C@H](Cc1ccccc1)NC(=O)O[C@H]1CO[C@H]2OCC[C@H]21)S(=O)(=O)c1ccc2c(c1)C(=CN)C(=O)N2` (mixture of isomers), the pIC50 in assay [1] was 6.70; in [9], 6.70; in assay [2] it was 6.74; in [6], 6.52. The pKi in assay [4] is more than 10.00; in assay [5], 8.52; in [8], more than 9.52.
`CC(C)CN(C[C@@H](O)[C@H](Cc1ccccc1)NC(=O)O[C@H]1CO[C@H]2OCC[C@H]21)S(=O)(=O)c1ccc2c(c1)C(=CNCCNc1ccccc1)C(=O)N2` (mixture of isomers): the negative logarithm of the IC50 (pIC50) was 7.10 in assay [1], 6.80 in [9], 6.92 in [2] and less than 7.10 in [6]. The pKi in assay [4] was more than 10.00; in [5], 8.52; in assay [7], 9.41; in assay [8] it was more than 9.52.
Turning to `COCCNC=C1C(=O)Nc2ccc(S(=O)(=O)N(CC(C)C)C[C@@H](O)[C@H](Cc3ccccc3)NC(=O)O[C@H]3CO[C@H]4OCC[C@H]43)cc21` (mixture of isomers), the values for the pIC50 in [1], in assay [2] and in [6] were 7.38, 7.32 and 7.15, respectively. The pKi was 9.96 in assay [4], 8.92 in assay [5], more than 10.00 in [7] and more than 9.52 in [8].
On to `CCN(C=C1C(=O)Nc2ccc(S(=O)(=O)N(CC(C)C)C[C@@H](O)[C@H](Cc3ccccc3)NC(=O)O[C@H]3CO[C@H]4OCC[C@H]43)cc21)CC` (mixture of isomers), for which the pIC50 in assay [1] is 7.68; in [9], 7.40; in [2], 7.39; in assay [6], 7.42. Further, the values for the pKi in assay [4], in [5] and in [8] were more than 10.00, more than 9.00 and more than 9.52, respectively.
Consider `CC(C)CN(C[C@@H](O)[C@H](Cc1ccccc1)NC(=O)O[C@H]1CO[C@H]2OCC[C@H]21)S(=O)(=O)c1ccc2c(c1)C(=CNCCN(C)C)C(=O)N2` (mixture of isomers), for which the pKi in [4] is more than 10.00; in [5] it was 8.77; in assay [7], 9.24; in [8], more than 9.52. Besides, in assay [6], the negative logarithm of the IC50 (pIC50) was less than 6.40.
With `Cc1nc(CNC=C2C(=O)Nc3ccc(S(=O)(=O)N(CC(C)C)C[C@@H](O)[C@H](Cc4ccccc4)NC(=O)O[C@H]4CO[C@H]5OCC[C@H]54)cc32)cs1` (mixture of isomers), the pIC50 in assay [1] is 7.52; in [9], 7.40; in [2], 7.54; in [6], 7.35. Also, the values for the pKi in assay [4], in assay [5] and in assay [8] were more than 10.00, more than 9.00 and more than 9.52, respectively.
Regarding `CC(C)CN(C[C@@H](O)[C@H](Cc1ccccc1)NC(=O)O[C@H]1CO[C@H]2OCC[C@H]21)S(=O)(=O)c1ccc2c(c1)C(=CNC(C)(C)C)C(=O)N2` (mixture of isomers), the pIC50 is 7.60 in assay [1], 7.46 in [9], 6.70 in [2] and 8.05 in assay [6]. For the same molecule, the pKi is more than 10.00 in assay [4], 7.85 in assay [5], 9.46 in assay [7] and 9.14 in [8].
With `CC(C)CN(C[C@@H](O)[C@H](Cc1ccccc1)NC(=O)O[C@H]1CO[C@H]2OCC[C@H]21)S(=O)(=O)c1ccc2c(c1)C(=CN(C)C)C(=O)N2` (mixture of isomers), the pIC50 is 7.19 in [1], 7.05 in assay [9], 7.15 in assay [2] and 7.03 in assay [6]. Besides, the pKi in [4] is more than 10.00; in assay [5], more than 9.00; in assay [8], more than 9.52.
For the molecule `CC(C)CN(C[C@@H](O)[C@H](Cc1ccccc1)NC(=O)O[C@H]1CO[C@H]2OCC[C@H]21)S(=O)(=O)c1ccc2c(c1)C(=CNc1ccccc1)C(=O)N2`, the negative-log IC50 (pIC50) in assay [1] is 7.00; in assay [9], 6.96; in assay [2], less than 6.40; in [6], 7.89. Besides, the pKi in assay [4] is more than 10.00; in [5], 7.89; in assay [7], 9.34; in [8], 8.92.
As to `CCNC=C1C(=O)Nc2ccc(S(=O)(=O)N(CC(C)C)C[C@@H](O)[C@H](Cc3ccccc3)NC(=O)O[C@H]3CO[C@H]4OCC[C@H]43)cc21` (mixture of isomers), the pIC50 in assay [1] is 7.57; in assay [9], 7.46; in assay [2], 7.10; in assay [6], 7.55. Also, the pKi is more than 10.00 in assay [4], more than 9.00 in assay [5] and more than 9.52 in [8].
As to `CC(C)CN(C[C@@H](O)[C@H](Cc1ccccc1)NC(=O)O[C@H]1CO[C@H]2OCC[C@H]21)S(=O)(=O)c1ccc2c(c1)C(=CNC1CC1)C(=O)N2` (mixture of isomers), the pIC50 was 7.60 in assay [1], 7.49 in assay [9], 6.52 in assay [2] and 7.62 in [6]. Further, the pKi is more than 10.00 in [4], 8.68 in assay [5], 9.92 in assay [7] and more than 9.52 in assay [8].
`CC(C)CN(C[C@@H](O)[C@H](Cc1ccccc1)NC(=O)O[C@H]1CO[C@H]2OCC[C@H]21)S(=O)(=O)c1ccc2c(c1)C(=CNC(C)C)C(=O)N2` (mixture of isomers): the pIC50 was 7.72 in assay [1], 7.52 in assay [9], 7.22 in assay [2] and 7.82 in assay [6]. Also, the pKi is more than 10.00 in [4], more than 9.00 in [5], 9.96 in assay [7] and more than 9.52 in [8].
